Measured values: ChEMBL document CHEMBL2010803, “Novel NSAID 1-acyl-4-cycloalkyl/arylsemicarbazides and 1-acyl-5-benzyloxy/hydroxy carbamoylcarbazides as potential anticancer agents and antioxidants” (Eur J Med Chem, 2012)
pIC50: −log10 of the molar value. Activity calls are given as the source filed them. The calls are words filed in the database; no cut-off is given here.

What was measured:
Human respirovirus 3 = assay: Antiviral activity against Parainfluenza virus 3 infected in african green monkey Vero cells assessed as inhibition of virus-induced cytopathic effect at 0.32 to 100 uM; assay type: functional, organism-based
Procedure, shortened: (§1)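 Confluent cell cultures were infected with 100 CCID50 of virus in the presence of test compound at 100, 40, 8, 1.6 and 0.32 μM. Cytopathic effect was scored once it was complete in untreated infected controls.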

Human alphaherpesvirus 2 = assay: Antiviral activity against HSV2 G infected in human lung fibroblast assessed as inhibition of virus-induced cytopathic effect at 0.32 to 100 uM; assay type: functional, organism-based; settings: strain G; procedure, shortened: as §1
Coxsackievirus B4 [1] = assay: Antiviral activity against Coxsackievirus B4 infected in african green monkey Vero cells assessed as inhibition of virus-induced cytopathic effect at 0.32 to 100 uM; assay type: functional, organism-based; procedure, shortened: as §1
Punta Toro virus = assay: Antiviral activity against Punta Toro virus infected in african green monkey Vero cells assessed as inhibition of virus-induced cytopathic effect at 0.32 to 100 uM; assay type: functional, organism-based; procedure, shortened: as §1
[2] = tested on: Vesicular stomatitis virus; assay: Antiviral activity against VSV infected in human lung fibroblast assessed as inhibition of virus-induced cytopathic effect at 0.32 to 100 uM; assay type: functional, organism-based
Felid alphaherpesvirus 1 = assay: Antiviral activity against Feline herpesvirus infected in feline CRFK cells assessed as inhibition of virus-induced cytopathic effect at 0.32 to 100 uM; assay type: functional, organism-based; procedure, shortened: as §1
[3] = tested on: Vesicular stomatitis virus; assay: Antiviral activity against Vesicular stomatitis virus infected in human cervix carcinoma cells assessed as inhibition of virus-induced cytopathic effect at 0.32 to 100 uM; assay type: functional, organism-based
Procedure, shortened: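 Confluent human cervix carcinoma (HeLa) cultures received 100 CCID50 of VSV together with the compound at 100, 40, 8, 1.6 or 0.32 μM. Cytopathicity was read at the point of full CPE in infected, untreated control wells.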

CCRF-CEM = assay: Cytostatic activity against human CEM cells after 3 days by coulter counter analysis; assay type: functional, cell-based; settings: 72 h
Procedure, shortened: (§2)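 300,000–500,000 cells/ml mixed 1:1 with compound dilutions and incubated at 37 °C for 2 days (L1210) or 3 days (CEM, HeLa). Cell number counted with a Coulter counter; HeLa trypsinized before counting.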

Influenza A virus [4] = assay: Antiviral activity against Influenza A virus H1N1 infected in MDCK cells assessed as inhibition of virus-induced cytopathic effect at 0.32 to 100 uM; assay type: functional, organism-based
Procedure, shortened: (§3)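 Confluent MDCK monolayers were infected in the presence of the compound at 100, 40, 8, 1.6 and 0.32 μM. Viral cytopathicity was scored once it was complete in untreated infected control cultures.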

HCT-116 = assay: Cytostatic activity against human HCT116 cells after 72 hrs by MTT assay; assay type: functional, cell-based; settings: HCT-116, 72 h
Procedure, shortened: (§4)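 Monolayers in DMEM with 10% FBS, 2 mM L-glutamine and penicillin/streptomycin, 37 °C, 5% CO2. Seeded at 1–3 × 10^4 cells/ml, then compound added in tenfold dilutions (10⁻⁸–10⁻⁴ M) for 72 h. MTT read at 570 nm; percent growth taken against time-zero and untreated controls. IC50 by linear regression; quadruplicate, at least two experiments.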

[5] = tested on: Respiratory syncytial virus; assay: Antiviral activity against RSV infected in human cervix carcinoma cells assessed as inhibition of virus-induced cytopathic effect at 0.32 to 100 uM; assay type: functional, organism-based; procedure, shortened: as §1
Vaccinia virus = assay: Antiviral activity against Vaccinia virus infected in human lung fibroblast assessed as inhibition of virus-induced cytopathic effect at 0.32 to 100 uM; assay type: functional, organism-based; settings: Orthopoxvirus vaccinia
L1210 = assay: Cytostatic activity against mouse L1210 cells after 2 days by coulter counter analysis; assay type: functional, cell-based; settings: L1210, 48 h; procedure, shortened: as §2
MCF7 = assay: Cytostatic activity against human MCF7 cells after 72 hrs by MTT assay; assay type: functional, cell-based; settings: MCF7, 72 h; procedure, shortened: as §4
[6] = tested on: Radical scavenging activity; assay: Antioxidant activity assessed as DPPH free radical scavenging activity at 100 uM after 20 mins by spectrophotometric analysis; assay type: functional
Procedure, shortened: (§5)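 0.05 mM DPPH in absolute ethanol mixed with an equal volume of compound in DMSO (final 100 μM). Shaken and left 20 or 60 min, then absorbance read at 517 nm and percent activity calculated. Three replicates, averaged.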

Influenza B virus = assay: Antiviral activity against Influenza B virus infected in MDCK cells assessed as inhibition of virus-induced cytopathic effect at 0.32 to 100 uM; assay type: functional, organism-based; procedure, shortened: as §3
[7] = tested on: Radical scavenging activity; assay: Antioxidant activity assessed as DPPH free radical scavenging activity at 100 uM after 60 mins by spectrophotometric analysis; assay type: functional; procedure, shortened: as §5
Coxsackievirus B4 [8] = assay: Antiviral activity against Coxsackievirus B4 infected in human cervix carcinoma cells assessed as inhibition of virus-induced cytopathic effect at 0.32 to 100 uM; assay type: functional, organism-based; procedure, shortened: as §1
HaCaT = assay: Cytostatic activity against human HaCaT cells after 72 hrs by MTT assay; assay type: ADME, cell-based; procedure, shortened: as §4
Influenza A virus [9] = assay: Antiviral activity against Influenza A virus H3N2 infected in MDCK cells assessed as inhibition of virus-induced cytopathic effect at 0.32 to 100 uM; assay type: functional, organism-based; procedure, shortened: as §3
[10] = Antioxidant activity assessed as inhibition of AAPH-induced linoleic acid lipid peroxidation by measuring conjugated diene hydroperoxide level; assay type: functional; parameters: concentration or dose not given beside the values; settings: dose or concentration not given here
Procedure, shortened: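 Linoleic acid sodium salt (10 μL of 16 mM) in 0.05 M phosphate buffer pH 7.4 at 37 °C. Oxidation started under air with 50 μL of 40 mM AAPH. Conjugated diene hydroperoxide formation followed as absorbance rise at 234 nm; control contains the same DMSO level. At least triplicate.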

Human alphaherpesvirus 1 = assay: Antiviral activity against HSV1 KOS infected in human lung fibroblast assessed as inhibition of virus-induced cytopathic effect at 0.32 to 100 uM; assay type: functional, organism-based; procedure, shortened: as §1
Sindbis virus = assay: Antiviral activity against Sindbis virus infected in african green monkey Vero cells assessed as inhibition of virus-induced cytopathic effect at 0.32 to 100 uM; assay type: functional, organism-based; procedure, shortened: as §1
[11] = tested on: Mammalian orthoreovirus 1; assay: Antiviral activity against Reovirus-1 infected in african green monkey Vero cells assessed as inhibition of virus-induced cytopathic effect at 0.32 to 100 uM; assay type: functional, organism-based; procedure, shortened: as §1
NCI-H460 = assay: Cytostatic activity against human NCI-H460 cells after 72 hrs by MTT assay; assay type: functional, cell-based; settings: NCI-H460, 72 h; procedure, shortened: as §4
Glycine max = assay: Inhibition of soybean LOX assessed as conversion of sodium linoleate to 13- hydroperoxylinoleic acid at 100 uM
[12] = tested on: Human immunodeficiency virus 2; assay: Antiviral activity against HIV2 ROD infected in human CEM cells assessed as inhibition of virus-induced CEM giant cell formation at 0.32 to 100 uM after 4 days; assay type: functional, organism-based; settings: ISOLATE ROD, CCRF-CEM
Procedure, shortened: (§6)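 CEM cells (~3 × 10^5 cells/cm³) exposed to 100 CCID50/ml of virus and seeded into wells holding compound dilutions. Incubated 4 days at 37 °C, then giant cell formation examined microscopically.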

Feline coronavirus = assay: Antiviral activity against Feline coronavirus infected in feline CRFK cells assessed as inhibition of virus-induced cytopathic effect at 0.32 to 100 uM; assay type: functional, organism-based; procedure, shortened: as §1
[13] = tested on: Human immunodeficiency virus 1; assay: Antiviral activity against HIV1 3B infected in human CEM cells assessed as inhibition of virus-induced CEM giant cell formation at 0.32 to 100 uM after 4 days; assay type: functional, organism-based; settings: CCRF-CEM; procedure, shortened: as §6
HeLa = assay: Cytostatic activity against human HeLa cells after 3 days by coulter counter analysis; assay type: functional, cell-based; settings: 72 h; procedure, shortened: as §2

| SMILES | inhibition (Human respirovirus 3) | inhibition (Human alphaherpesvirus 2) | inhibition (Coxsackievirus B4 [1]) | inhibition (Punta Toro virus) | inhibition [2] | inhibition (Felid alphaherpesvirus 1) | inhibition [3] | pIC50 (CCRF-CEM) | inhibition (Influenza A virus [4]) | pIC50 (HCT-116) | inhibition [5] | inhibition (Vaccinia virus) | pIC50 (L1210) | pIC50 (MCF7) | Activity [6] | inhibition (Influenza B virus) | Activity [7] | inhibition (Coxsackievirus B4 [8]) | pIC50 (HaCaT) | inhibition (Influenza A virus [9]) | also measured |
| --- | --- | --- | --- | --- | --- | --- | --- | --- | --- | --- | --- | --- | --- | --- | --- | --- | --- | --- | --- | --- | --- |
| CC(C(=O)NNC(=O)NCC1CCCCC1)c1cccc(Oc2ccccc2)c1 (centres undefined) | inactive | inactive | inactive | inactive | inactive | inactive | inactive | 4.62 | inactive | 4.82 | inactive | inactive | 4.66 | 4.89 | 18% | inactive | 21% | inactive | 4.70 | inactive | inhibition [10]: 64%; inhibition (Human alphaherpesvirus 1): inactive; inhibition (Sindbis virus): inactive; inhibition [11]: inactive; pIC50 (NCI-H460): 4.72; inhibition (Glycine max): 12%; inhibition [12]: inactive; inhibition (Feline coronavirus): inactive; inhibition [13]: inactive |
| CC(C)Cc1ccc(C(C)C(=O)NNC(=O)NC2CCCC2)cc1 (centres undefined) | inactive | inactive | inactive | inactive | inactive | inactive | inactive | 4.13 | inactive | 4.49 | inactive | inactive | 3.99 | 4.74 | 4% | inactive | 7% | inactive | – | inactive | pIC50 (HeLa): 4.10; inhibition [10]: 26%; inhibition (Human alphaherpesvirus 1): inactive; inhibition (Sindbis virus): inactive; inhibition [11]: inactive; pIC50 (NCI-H460): 4.49; inhibition (Glycine max): inactive; inhibition [12]: inactive; inhibition (Feline coronavirus): inactive; inhibition [13]: inactive |
| O=c1[nH]cc(F)c(=O)[nH]1 [FLUOROURACIL] | – | – | – | – | – | – | – | – | – | – | – | – | – | – | – | – | – | – | 6.52 | – | – |
